ChEMBL document CHEMBL2150861, “Fibrate-derived N-(methylsulfonyl)amides with antagonistic properties on PPARα” (Eur J Med Chem, 2012)
Calls of active or inactive are those of the source. The calls are words filed in the database; no cut-off is given here.

Key:
[1] = target: T1, Peroxisome proliferator-activated receptor alpha (Homo sapiens, UniProt Q07869); assay: (§1) Antagonist activity at PPARalpha expressed in HEK293 cells co-expressing GAL4 assessed as inhibition of GW7647-induced transactivation activity after 16 to 18 hrs by luciferase reporter gene assay; format: functional, cell-based
T1 sequence (Q07869 whole entry): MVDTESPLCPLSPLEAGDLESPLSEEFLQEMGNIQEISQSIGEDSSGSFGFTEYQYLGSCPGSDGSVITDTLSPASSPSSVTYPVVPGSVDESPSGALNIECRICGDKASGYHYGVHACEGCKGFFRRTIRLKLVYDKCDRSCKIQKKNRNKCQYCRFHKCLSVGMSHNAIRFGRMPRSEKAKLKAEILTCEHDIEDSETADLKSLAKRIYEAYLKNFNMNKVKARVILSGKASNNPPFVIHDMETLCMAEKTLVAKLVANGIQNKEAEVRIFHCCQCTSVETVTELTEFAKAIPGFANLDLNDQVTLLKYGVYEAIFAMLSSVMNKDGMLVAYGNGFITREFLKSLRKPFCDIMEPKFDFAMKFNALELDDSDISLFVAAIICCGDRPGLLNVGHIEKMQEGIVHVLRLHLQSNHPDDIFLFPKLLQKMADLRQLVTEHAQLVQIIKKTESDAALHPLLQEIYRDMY
How it was run: (§2)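 GAL4–PPARα chimera in HEK293A cells grown to 70–80% confluency over 16 h, then switched to serum-free medium. Cells co-transfected by calcium phosphate with reporter, renilla, pGEM and receptor plasmids. […] Firefly luciferase read after 16–18 h. Five concentrations, 1–150 µM, at least three separate experiments, IC50 ± SEM.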

[2] = target: T1, Peroxisome proliferator-activated receptor alpha; assay: Binding affinity to PPARalpha LBD after 2 hrs by TR-FRET analysis
How it was run: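 TR-FRET competitive binding to PPARα LBD. Five concentrations, three independent experiments. After 2 h incubation, excitation at 340 nm, emission at 520 nm (fluorescein acceptor) and 495 nm (terbium donor). Ratio 520/495 used to derive IC50.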

[3] = target: T2, Peroxisome proliferator-activated receptor alpha (Homo sapiens) (UniProt Q07869); assay: Transactivation of PPARalpha expressed in HEK293A cells co-expressing GAL4 at 1 to 150 uM after 16 to 18 hrs by luciferase reporter gene assay; format: cell-based; conditions: HEK293-A
T2 sequence (whole entry): T1 sequence (Q07869 whole entry)
How it was run: (§3)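 HEK293A cells cultured to 70–80% confluency, moved to serum-free medium, then calcium-phosphate co-transfected with GAL4–PPARα, luciferase reporter, renilla and pGEM plasmids. Compounds added 6 h after transfection and run in agonist mode. Firefly luciferase activity measured after 16–18 h. Five concentrations from 1 to 150 µM, at least three separate experiments, EC50 ± SEM.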

[4] = target: T3, Peroxisome proliferator-activated receptor gamma (Homo sapiens) (UniProt P37231); assay: Transactivation of PPARgamma expressed in HEK293A cells co-expressing GAL4 at the concentration corresponding to IC50 or EC50 on PPARalpha after 16 to 18 hrs by luciferase reporter gene assay; conditions: HEK293-A
T3 sequence (whole entry): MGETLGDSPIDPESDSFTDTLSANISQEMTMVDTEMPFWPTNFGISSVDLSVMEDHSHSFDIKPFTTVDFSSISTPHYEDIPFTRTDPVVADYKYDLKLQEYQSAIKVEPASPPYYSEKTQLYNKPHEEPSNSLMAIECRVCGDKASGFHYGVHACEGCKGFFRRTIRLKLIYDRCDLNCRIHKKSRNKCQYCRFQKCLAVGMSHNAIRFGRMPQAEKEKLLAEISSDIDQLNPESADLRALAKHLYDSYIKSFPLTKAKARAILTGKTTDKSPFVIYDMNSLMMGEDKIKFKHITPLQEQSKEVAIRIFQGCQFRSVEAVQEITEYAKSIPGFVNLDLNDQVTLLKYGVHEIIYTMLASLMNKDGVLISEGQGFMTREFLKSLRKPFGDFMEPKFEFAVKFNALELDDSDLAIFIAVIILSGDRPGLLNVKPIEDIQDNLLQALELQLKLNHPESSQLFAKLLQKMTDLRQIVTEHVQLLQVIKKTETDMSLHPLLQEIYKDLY

[5] = target: T2, Peroxisome proliferator-activated receptor alpha (Homo sapiens); assay: Transactivation of PPARalpha expressed in HEK293A cells co-expressing GAL4 at 150 uM after 16 to 18 hrs by luciferase reporter gene assay relative to control; format: cell-based; conditions: HEK293-A
How it was run: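 Single-concentration agonist-mode transactivation: GAL4–PPARα or GAL4–PPARγ chimera, calcium-phosphate transfected into HEK293A cells with reporter, renilla and pGEM plasmids. […] Firefly luciferase read after 16–18 h. Values are ± SEM.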

[6] = target: T2, Peroxisome proliferator-activated receptor alpha (Homo sapiens); assay: Binding affinity to PPARalpha LBD at 100 uM after 2 hrs by TR-FRET analysis
How it was run: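 After 2 h incubation, excitation at 340 nm and emission at 520 and 495 nm. The 520/495 ratio is normalized to clofibric acid as 100%.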

[7] = target: T2, Peroxisome proliferator-activated receptor alpha (Homo sapiens); assay: Antagonist activity at PPARalpha expressed in HEK293A cells co-expressing GAL4 assessed as inhibition of GW7647-induced transactivation activity at 1 to 150 uM after 16 to 18 hrs by luciferase reporter gene assay; format: functional, cell-based; conditions: HEK293-A; how it was run: as §2
[8] = target: T1, Peroxisome proliferator-activated receptor alpha; assay: Transactivation of PPARalpha expressed in HEK293A cells co-expressing GAL4 after 16 to 18 hrs by luciferase reporter gene assay; format: cell-based, HEK293-A; how it was run: as §3
[9] = target: T2, Peroxisome proliferator-activated receptor alpha (Homo sapiens); assay: as §1; format: functional, cell-based; how it was run: as §2
[10] = target: T3, Peroxisome proliferator-activated receptor gamma (Homo sapiens); assay: Antagonist activity at PPARgamma expressed in HEK293A cells co-expressing GAL4 after 16 to 18 hrs by luciferase reporter gene assay; format: functional, cell-based; conditions: HEK293-A

Row | Compound | IC50 [1] [nM] | IC50 [2] [nM] | Activity [3] | Activity [4] | fold change (FC) [5] | Activity [6] | inhibition [7] | EC50 [8] [nM] | inhibition [9] | inhibition [10]
1 | CCCC(Sc1nc2ccc(OCC)cc2s1)C(=O)NS(C)(=O)=O (stereo unspecified) | 8870 | 480 | inactive | Active | 0.36 | 137% |  |  |  | 
2 | CC(C)(Oc1ccc(C(=O)c2ccc(Cl)cc2)cc1)C(=O)NS(C)(=O)=O |  |  | inactive |  | 1.1 | 128% | inactive |  |  | 
3 | CCCC(Sc1nc2cc(Cl)ccc2s1)C(=O)NS(C)(=O)=O (stereo unspecified) | 600 | 890 | inactive | Active | 0.28 | 80.9% |  |  |  | 
4 | CCOc1ccc2nc(SC(C)C(=O)NS(C)(=O)=O)sc2c1 (stereo unspecified) |  |  |  | Active | 1.84 | Active | inactive | 1590 |  | 
5 | CC(C)(Oc1ccc(Cl)cc1)C(=O)NS(C)(=O)=O |  |  |  | Active | 1.7 | 121% | inactive | 10700 |  | 
6 | Cc1ccc(C)c(OCCCC(C)(C)C(=O)NS(C)(=O)=O)c1 |  |  |  | Active | 1.55 | 118% | inactive | 7100 |  | 
7 | CCCCC(Sc1nc2cc(Cl)ccc2s1)C(=O)NS(C)(=O)=O (stereo unspecified) | 800 | 600 | inactive |  | 0.08 | 117% |  |  | Dose-dependent effect | 
8 | CS(=O)(=O)NC(=O)C(Sc1nc2cc(Cl)ccc2s1)c1ccccc1 (stereo unspecified) | 900 | 950 | inactive |  | 0.07 | 95.3% |  |  |  | Active
9 | CC(C)(Oc1ccc(CCNC(=O)c2ccc(Cl)cc2)cc1)C(=O)NS(C)(=O)=O | 68500 |  | inactive | Active | 0.44 | Active |  |  | Dose-dependent effect | 
10 | CC(C)C(Sc1nc2cc(Cl)ccc2s1)C(=O)NS(C)(=O)=O (stereo unspecified) | 46500 |  | inactive | Active | 0.47 | Active |  |  |  | 
11 | CCCCCCC(Sc1nc2cc(Cl)ccc2s1)C(=O)NS(C)(=O)=O (stereo unspecified) | 5100 |  | inactive |  | 0.04 | Active |  |  |  | Active
12 | CC(C)(Oc1ccc(Cl)cc1)C(=O)O |  |  |  |  | 1.6 |  | inactive |  |  | 
